Measured values taken from ChEMBL document CHEMBL1121429, “Soft drugs. 1. Labile quaternary ammonium salts as soft antimicrobials” (J Med Chem, 1980).

Assays:
Streptococcus pyogenes [1] = test: Sterilization time for contact germicidal efficiency (CGE) of salt was tested against Streptococcus pyogenes at pH 7.0, concentration 254 ppm; format: functional
Pseudomonas aeruginosa [2] = test: Sterilization time for contact germicidal efficiency (CGE) of salt was tested against Pseudomonas aeruginosa at pH 7.0, concentration 254 ppm; format: functional
Staphylococcus aureus [3] = test: Sterilization time for contact germicidal efficiency (CGE) of salt was tested against Staphylococcus aureus at pH 7.0, concentration 254 ppm; format: functional
[4] = Toxicity of the salt was tested on white swiss male mice after intraperitoneal administration; format: organism-based; conditions: mouse, in vivo, ip
Procedure, shortened: (§1)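 Male White Swiss mice (MCR-ICR), 20-23 g, 10-20 per dose. Salt given in isotonic NaCl, pH 7.0 (adjusted with sodium bicarbonate). LD50 with confidence limits was calculated by Litchfield–Wilcoxon.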

[5] = Toxicity of the salt was tested on white swiss male mice after oral administration; format: organism-based; conditions: mouse, in vivo
Procedure, shortened: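 Male White Swiss mice (MCR-ICR), 20-23 g, 10-20 per dose, dosed orally. At higher doses the salt was given in 0.8% NaCl brought to pH 5.84 with sodium bicarbonate. LD50 was calculated by Litchfield–Wilcoxon.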

[6] = Toxicity of the salt was tested on white swiss male mice after intravenous administration; format: organism-based; conditions: mouse, in vivo; procedure, shortened: as §1
Bacillus subtilis = test: Minimum inhibitory concentration of salt was tested against Bacillus subtilis at 0.1 M NaH2PO4 adjusted to pH 7.0; format: functional
Staphylococcus aureus [7] = test: Minimum inhibitory concentration of salt was tested against Staphylococcus aureus aureus at 0.1 M NaH2PO4 adjusted to pH 7.0; format: functional
Procedure, shortened: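 Bacteria grown 18-20 h at 37 °C in tryptose phosphate broth, adjusted to OD650 0.01, then diluted into double-strength medium to about 2 × 10^5 viable organisms/mL. Compound in 0.1 M NaH2PO4 pH 7.0 was serially twofold diluted into sterile water and added 1:1 to the cultures. MIC read after 18-20 h at 37 °C, with viability, sterility and buffer controls.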

Pseudomonas aeruginosa [8] = test: Minimum inhibitory concentration of salt was tested against Pseudomonas aeruginosa at 0.1 M NaH2PO4 adjusted to pH 7.0; format: functional
Salmonella typhimurium = test: Minimum inhibitory concentration of salt was tested against Salmonella Typhimurium […] at 0.1 M NaH2PO4 adjusted to pH 7.0; format: functional; conditions: Salmonella enterica
Streptococcus pyogenes [9] = test: Minimum inhibitory concentration of salt was tested against Streptococcus pyogenes aureus at 0.1 M NaH2PO4 adjusted to pH 7.0; format: functional
Streptococcus pyogenes [10] = test: Sterilization time for contact germicidal efficiency (CGE) of salt was tested against at Streptococcus pyogenes at pH 7.0, concentration 1116.0 ppm; format: functional
Procedure, shortened: (§2)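 Streptococcus pyogenes ATCC 19615 overnight culture, 5 × 10^6 cfu/mL; 0.2 mL into 5 mL test solution of salt in buffer, left 30 min at room temperature beforehand. At timed intervals (0.5 to 30 min), a 3-mm loop was transferred to sterile nutrient broth and incubated at 37 °C for 7 days. Sterilization time is the shortest interval without growth; buffer-only and viability controls were run.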

Staphylococcus aureus [11] = test: Sterilization time for contact germicidal efficiency (CGE) of salt was tested against Staphylococcus aureus at pH 7.0, concentration 1116.0 ppm; format: functional
Procedure, shortened: (§3)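 Test solutions of the quaternary salt in buffer stood 30 min at room temperature. 0.2 mL of overnight broth culture was added to 5 mL of solution. Inocula: S. aureus ATCC 6538 6-8 × 10^6 cfu/mL, P. aeruginosa ATCC 9027 12-13 × 10^6/mL, S. pyogenes ATCC 19615 5 × 10^6 cfu/mL. At 0.5-30 min intervals a loop was subcultured into nutrient broth and incubated 7 days at 37 °C. Sterilization time is the first interval giving no growth.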

Pseudomonas aeruginosa [12] = test: Sterilization time for contact germicidal efficiency (CGE) of salt was tested against at Pseudomonas aeruginosa at pH 7.0, concentration 1116.0 ppm; format: functional; procedure, shortened: as §3
Streptococcus pyogenes [13] = test: Sterilization time for contact germicidal efficiency (CGE) of salt was tested against at Streptococcus pyogenes at pH 6.0, concentration 1016 ppm; format: functional; procedure, shortened: as §2
Staphylococcus aureus [14] = test: Sterilization time for contact germicidal efficiency (CGE) of salt was tested against Staphylococcus aureus at pH 7.0, concentration 1027 ppm; format: functional; procedure, shortened: as §3
Streptococcus pyogenes [15] = test: Sterilization time for contact germicidal efficiency (CGE) of salt was tested against at Streptococcus pyogenes at pH 8.0, concentration 1022 ppm; format: functional; procedure, shortened: as §2
Pseudomonas aeruginosa [16] = test: Sterilization time for contact germicidal efficiency (CGE) of salt was tested against at Pseudomonas aeruginosa at pH 8.0, concentration 1022 ppm; format: functional
Procedure, shortened: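 Pseudomonas aeruginosa ATCC 9027 overnight broth culture (12-13 × 10^6 organisms/mL); 0.2 mL added to 5 mL buffered salt solution held 30 min at room temperature. At intervals from 0.5 to 30 min, a 3-mm loop was subcultured into nutrient broth and incubated at 37 °C for 7 days. Sterilization time is the shortest interval whose subculture gave no growth.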

Pseudomonas aeruginosa [17] = test: Sterilization time for contact germicidal efficiency (CGE) of salt was tested against at Pseudomonas aeruginosa at pH 6.0, concentration 1016 ppm; format: functional; procedure, shortened: as §3
Staphylococcus aureus [18] = test: Sterilization time for contact germicidal efficiency (CGE) of salt was tested against Staphylococcus aureus at pH 7.0 in horse serum at contact time=5 min; format: functional
Procedure, shortened: (§4)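 S. aureus ATCC 6538 CGE screen with solutions in 0.1 M NaH2PO4 pH 7.0 diluted with 10% horse serum in distilled water, adjusted to pH 7 with CO2. Contact times of 0-15 min were used. Overnight culture was added, and loop subcultures taken at 0.5-30 min were grown 7 days at 37 °C in nutrient broth. Sterilization time is the first interval giving no growth.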

Staphylococcus aureus [19] = test: Sterilization time for contact germicidal efficiency (CGE) of salt was tested against at Staphylococcus aureus at pH 6.0, concentration 1016 p.p.m.; format: functional
Procedure, shortened: (§5)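 Staphylococcus aureus ATCC 6538, overnight broth culture at 6-8 × 10^6 cfu/mL; 0.2 mL inoculated into 5 mL of buffered quaternary salt solution pre-held 30 min at room temperature. Loop subcultures (3 mm) taken at 0.5-30 min intervals into nutrient broth, incubated at 37 °C for 7 days and read daily. The endpoint is the earliest time giving a growth-free subculture.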

Staphylococcus aureus [20] = test: Sterilization time for contact germicidal efficiency (CGE) of salt was tested against Staphylococcus aureus at pH 7.0 in water diluent; format: functional; procedure, shortened: as §3
Pseudomonas aeruginosa [21] = test: (§6) Sterilization time for contact germicidal efficiency (CGE) of salt was tested against at Pseudomonas aeruginosa at pH 7.0, concentration 1027 ppm; format: functional; procedure, shortened: as §3
Staphylococcus aureus [22] = test: Sterilization time for contact germicidal efficiency (CGE) of salt was tested against at Staphylococcus aureus at pH 7.0, concentration 1027 ppm; format: functional; procedure, shortened: as §5
Staphylococcus aureus [23] = test: Sterilization time for contact germicidal efficiency (CGE) of salt was tested against at Staphylococcus aureus at pH 8.0, concentration 1022 ppm; format: functional; procedure, shortened: as §5
Pseudomonas aeruginosa [24] = test: as §6; format: functional; procedure, shortened: as §3; remark: listed apart in the source
Staphylococcus aureus [25] = test: Sterilization time for contact germicidal efficiency (CGE) of salt was tested against Staphylococcus aureus at pH 7.0 in horse serum at contact time=15 min; format: functional; procedure, shortened: as §4
Staphylococcus aureus [26] = test: Sterilization time for contact germicidal efficiency (CGE) of salt was tested against Staphylococcus aureus at pH 7.0 in horse serum at contact time=0 min; format: functional; procedure, shortened: as §4
Staphylococcus aureus [27] = test: Sterilization time for contact germicidal efficiency (CGE) of salt was tested against Staphylococcus aureus at pH 7.0 in horse serum at contact time=10 min; format: functional; procedure, shortened: as §4
Streptococcus pyogenes [28] = test: Sterilization time for contact germicidal efficiency (CGE) of salt was tested against at Streptococcus pyogenes at pH 7.0, concentration 1027 ppm; format: functional; procedure, shortened: as §2

Cn1ccnc1 [1-METHYLIMIDAZOLE]
Time (Streptococcus pyogenes [1]): >30 min
Time (Pseudomonas aeruginosa [2]): >30 min
Time (Staphylococcus aureus [3]): >30 min

CCCCCCCCCCCC(=O)OC[N+]1=CN(C)CC1.[Cl-]
LD50 [4]: 155 mg/kg
LD50 [5]: 4110 mg/kg
LD50 [6]: 75 mg/kg

CCCCCCCCCCCCCCCC(=O)OC[N+]1=CN(C)CC1.[Cl-]
MIC (Bacillus subtilis): > 42.4 µg/mL
MIC (Staphylococcus aureus [7]): 1.3 µg/mL
MIC (Pseudomonas aeruginosa [8]): > 42.4 µg/mL
MIC (Salmonella typhimurium): > 42.4 µg/mL
MIC (Streptococcus pyogenes [9]): > 42.4 µg/mL

CCCCCCCCCCCC(=O)OC[n+]1cccc(C(=O)NCC)c1.[Cl-]
MIC (Bacillus subtilis): 32.6 µg/mL
MIC (Staphylococcus aureus [7]): 130 µg/mL
MIC (Pseudomonas aeruginosa [8]): 1040 µg/mL
Time (Streptococcus pyogenes [10]): 0.5 min
MIC (Salmonella typhimurium): 522 µg/mL
Time (Staphylococcus aureus [11]): 0.5 min
Time (Pseudomonas aeruginosa [12]): 3 min
MIC (Streptococcus pyogenes [9]): 32.6 µg/mL

CCCCCCCCCCCC(=O)OC[N+]12CCC(CC1)CC2.[Cl-]
Time (Streptococcus pyogenes [13]): 0.5 min
MIC (Bacillus subtilis): 32.8 µg/mL
Time (Staphylococcus aureus [14]): 0.5 min
Time (Streptococcus pyogenes [15]): 2 min
MIC (Staphylococcus aureus [7]): 16.4 µg/mL
Time (Pseudomonas aeruginosa [16]): 0.5 min
MIC (Pseudomonas aeruginosa [8]): 1050 µg/mL
Time (Pseudomonas aeruginosa [17]): 0.5 min
Time (Staphylococcus aureus [18]): 3 min
Time (Staphylococcus aureus [19]): 1 min
Time (Staphylococcus aureus [20]): 0.5 min
Time (Pseudomonas aeruginosa [21]): 0.5 min
Time (Staphylococcus aureus [22]): 0.5 min
Time (Staphylococcus aureus [23]): 0.5 min
Time (Pseudomonas aeruginosa [24]): 3 min
MIC (Salmonella typhimurium): 262 µg/mL
Time (Staphylococcus aureus [25]): >30 min
Time (Staphylococcus aureus [26]): 1 min
Time (Staphylococcus aureus [27]): 5 min
Time (Streptococcus pyogenes [28]): 0.5 min
MIC (Streptococcus pyogenes [9]): 4.1 µg/mL
